High-throughput results: PubChem, Broad Institute
The sample as a whole holds a higher share of hits than the screen did.
YB-1 expression = YB-1 expression inhibition; U2OS, qRT-PCR YB-1 vs CDIP delta delta Cp, 16 h; stronger effect = higher value; zero = DMSO, each unit about twofold; delta delta Cp (YB-1 minus CDIP) (concentration not given with the values); 0.37% of 30,000 active; AID 434959;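 active = delta delta Cp rounded down to an integer at or above 3, about 3 SD of DMSO wells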;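 also: higher means less YB-1 transcript or more CDIP transcript relative to DMSO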
INS-1E rescue = INS-1E beta cell protection from cytokine death | 0.1% of 20,000 active | INS-1E cytokine-induced death, ATP luminescence, 48 h; normalised: neutral wells 0, positive control 100 | protection from cytokine-induced ATP loss, % at 10 µM;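 active = mean replicate protection from cytokine-induced ATP loss at least 50% and at least 75% of replicates each reaching 50%; inconclusive = meets only one of the two criteria, mean or replicate share; inactive = fails both the mean and replicate share criteria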
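Material: INS-1E rat cells; Quantity: 8000 cells/well; Buffer or medium: phenol-red-free RPMI with 5% fetal bovine serum; Probe or stimulus: cytokine cocktail of IFN-γ, TNF-α and IL-1β; Compound dosing: single test concentration per compound, delivered by pin transfer; Incubation: 48 h co-treatment, 10 min post-lysis read; Signal: CellTiter-Glo luminescence.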
T cruzi HTS = blocks T. cruzi growth inside host cells. intracellular Trypanosoma cruzi in host cells, plate reader. activity score (inhibition), % at 5.01 µM. 4.9% of 22,000 active. AID 651903; in the data active = activity score above about 55%; inconclusive = no clear call, values can overlap the other calls;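 also: parasites and compound incubated about four days before reading; 0% = median of neutral control wells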
* = called active by the depositor; ? = inconclusive; / = no result given.

SMILES	YB-1 expression	INS-1E rescue	T cruzi HTS
COC(=O)C[C@H]1C(C)(C)[C@H](OC(C)=O)[C@]2(O)CC3=C4CC(=O)O[C@@H](c5ccoc5)[C@]4(C)CCC3[C@@]1(C)C2=O (stereo partly specified)	7.97*	/	/
COc1ccc(/C=C/C(=O)Nc2ccc(N3CCOCC3)c(Cl)c2)cc1	-0.172	/	/
COc1ccc2oc(-c3ccccc3)c(O)c(=O)c2c1	0.612	/	/
C[C@H](CO)N1C[C@H](C)[C@H](CN(C)Cc2ccc(Oc3ccccc3)cc2)Oc2c(NC(=O)C3CC3)cccc2C1=O	-0.261	-16.0	-20.3
COc1ccc(CSc2nnc(CSc3cccs3)n2C)cc1	-0.54	/	/
C[C@@H]1CN([C@@H](C)CO)C(=O)Cc2cc(NC(=O)Nc3ccc4c(c3)OCO4)ccc2O[C@@H]1CN(C)C	0.263	-5.5	12.4
C[C@@H]1CN([C@@H](C)CO)C(=O)c2cccc(NC(=O)C3CC3)c2O[C@@H]1CN(C)C(=O)Nc1ccc2c(c1)OCO2	3.7*	13.6	-6.7
C[C@@H]1CN([C@@H](C)CO)C(=O)Cc2cc(NS(=O)(=O)c3ccc(F)cc3)ccc2O[C@@H]1CN(C)S(=O)(=O)c1ccc(Cl)cc1	0.446	-12.4	65.1*
C[C@@H]1CN([C@H](C)CO)C(=O)c2cccc(NC(=O)c3ccc(-c4nccs4)cc3)c2O[C@@H]1CN(C)Cc1ccc(-c2ccccc2)cc1	-0.232	-42.9	41.9
Cc1c(C(N)=O)nnc2cc(-c3ccccc3)nn12	-0.388	/	/
O=C(CCCCC(=O)N/N=C/c1ccc([N+](=O)[O-])s1)NO	0.092	0.8	51.9
C[C@@H]1CCCCO[C@@H](CN(C)C(=O)Nc2ccccc2)[C@@H](C)CN([C@H](C)CO)C(=O)c2cc(NC(=O)Nc3ccc(C(F)(F)F)cc3)ccc2O1	-0.171	-8.1	?
Cc1ccc(S(=O)(=O)N(C)C[C@@H]2Oc3c(NC(=O)Nc4cccc5ccccc45)cccc3C(=O)N([C@@H](C)CO)C[C@H]2C)cc1	0.155	62.1*	-0.1
C[C@@H]1CN([C@H](C)CO)C(=O)c2cccc(NS(=O)(=O)c3ccc(F)cc3)c2O[C@@H]1CN(C)S(=O)(=O)c1ccc(F)cc1	-0.416	1.9	16.3
C[C@@H]1CN([C@H](C)CO)C(=O)c2cccc(NC(=O)Nc3ccc(C(F)(F)F)cc3)c2O[C@H]1CN(C)C(=O)Nc1ccc2c(c1)OCO2	0.00445	-56.4	66.4*
C[C@@H]1CN([C@H](C)CO)C(=O)c2cccc(NC(=O)c3nc4ccccc4s3)c2O[C@@H]1CN(C)S(=O)(=O)c1ccccc1	-0.167	6.4	9.3
COc1ccc(-c2cc(=O)c3c(O)c(OC)c(O[C@@H]4O[C@H](CO)[C@@H](O)[C@H](O)[C@H]4O[C@@H]4O[C@@H](C)[C@H](O)[C@@H](O)[C@H]4O)cc3o2)cc1	-0.123	/	/
Cc1ccc(S(=O)(=O)Nc2ccc3c(c2)C(=O)N([C@H](C)CO)C[C@@H](C)[C@@H](CN(C)Cc2ccc(-c4ccccc4)cc2)O3)cc1	0.00685	-19.7	29.9
C[C@H](CO)N1C[C@H](C)[C@H](CN(C)Cc2ccc(C(F)(F)F)cc2)Oc2ccc(NS(=O)(=O)c3cccs3)cc2C1=O	-0.278	-14.3	58.3*
C[C@@H]1CN([C@H](C)CO)C(=O)c2cc(NS(=O)(=O)c3cccs3)ccc2O[C@@H]1CN(C)Cc1ccc(C(=O)Nc2ccccc2N)cc1	-0.0958	29.5	63.5*
COc1ccc(C#Cc2cnc3c(c2)C(=O)N([C@H](C)CO)C[C@H](C)[C@H](CN(C)C)O3)cc1OC	-0.504	/	82.8*
COc1cccc2sc(=NC(=O)CC34CC5CC(CC(C5)C3)C4)n(C)c12	-0.317	/	/
CC(C)NC(=O)Nc1ccc2c(c1)CC(=O)N([C@@H](C)CO)C[C@@H](C)[C@@H](CN(C)Cc1ccc(C(=O)Nc3ccccc3N)cc1)O2	-0.325	-23.2	40.3
COc1ccc(S(=O)(=O)N(C)C[C@H]2Oc3ccc(NC(=O)Nc4cccc5ccccc45)cc3C(=O)N([C@@H](C)CO)C[C@H]2C)cc1	-0.296	-9.5	61.7*
Cc1noc(C)c1S(=O)(=O)Nc1ccc2c(c1)C(=O)N([C@H](C)CO)C[C@@H](C)[C@@H](CN(C)C(=O)Nc1ccc(C(F)(F)F)cc1)O2	0.346	6.5	5.1
SMILES	YB-1 expression	INS-1E rescue	T cruzi HTS
C[C@H](CO)N1C[C@H](C)[C@H](CN(C)Cc2ccc(C(F)(F)F)cc2)Oc2ccc(NC(=O)Cc3ccccc3)cc2C1=O	0.158	/	64.1*
COc1ccc(S(=O)(=O)N(C)C[C@@H]2Oc3c(NC(=O)Nc4ccc(C(F)(F)F)cc4)cccc3C(=O)N([C@@H](C)CO)C[C@@H]2C)cc1	-0.125	-59.2	60.9*
Cn1nc(C(C)(C)C)cc1N	-1.12	/	/
C[C@@H]1CN([C@H](C)CO)C(=O)c2cc(NS(=O)(=O)c3ccc(Cl)cc3)ccc2O[C@@H]1CN(C)Cc1ccc(-c2ccccc2)cc1	-0.14	-31.5	24.4
C[C@H]1CN([C@@H](C)CO)C(=O)c2cc(NC(=O)C3CCCCC3)ccc2O[C@@H]1CN(C)C(=O)Nc1cccc2ccccc12	0.0157	2.6	-25.8
Cc1cc(NC(=O)c2ccc(N)cc2)c(N)cc1N	0.0636	/	/
C[C@H]1CN([C@@H](C)CO)C(=O)Cc2cc(NS(=O)(=O)c3cccs3)ccc2O[C@H]1CN(C)Cc1ccc(-c2ccccc2)cc1	-0.231	-35.0	57.2*
COc1ccc(NC(=O)C2CC(=O)NC(=Nc3ccccc3)S2)cc1 (stereo unspecified)	-0.688	/	/
Cn1cc(/C=N\NC(=O)c2ccccc2O)c2ccccc21	-0.0122	13.8	-21.6
Cc1nccc(-c2cccc(NC(=O)Nc3ccccc3)c2)n1	-0.721	/	/
Cc1onc(-c2ccccc2Cl)c1C1=NCCO1	-0.18	/	/
COc1ccc(NC(=O)N(C)C[C@@H]2Oc3ncc(-c4ccc(OC)cc4)cc3C(=O)N([C@H](C)CO)C[C@@H]2C)cc1	-0.889	/	28.8
C[C@@H]1CN([C@@H](C)CO)C(=O)Cc2cc(NS(=O)(=O)c3ccccc3)ccc2O[C@@H]1CN(C)S(=O)(=O)c1ccc(Cl)cc1	-15.6	-6.4	67.0*
C[C@@H]1CN([C@@H](C)CO)C(=O)c2cccc(N(C)C)c2O[C@H]1CN(C)S(=O)(=O)c1cn(C)cn1	0.0428	5.6	-5.7
C[C@H](CO)N1C[C@H](C)[C@H](CN(C)Cc2ccccc2)Oc2ccc(NC(=O)Nc3ccccc3)cc2CC1=O	0.0939	2.9	-6.9
Cc1noc(C)c1S(=O)(=O)Nc1ccc2c(c1)CC(=O)N([C@@H](C)CO)C[C@H](C)[C@@H](CN(C)Cc1ccc(C(F)(F)F)cc1)O2	0.17	0.1	60.6*
C[C@@H]1CN([C@@H](C)CO)C(=O)Cc2cc(NC(=O)Nc3ccc4c(c3)OCO4)ccc2O[C@@H]1CN(C)Cc1ccc(-c2ccccc2)cc1	-0.00304	-3.7	63.8*
C[C@@H]1CCCCO[C@H](CN(C)Cc2ccc3c(c2)OCO3)[C@@H](C)CN([C@H](C)CO)C(=O)c2cc(NS(=O)(=O)c3ccc(F)cc3)ccc2O1	0.0731	8.3	3.2
NNC(=O)C12CCCC(CCC1)C2	-0.179	/	/
COc1ccc(OC)c2c(=O)cc(C(=O)O)oc12	-0.078	/	/
COc1ccc(S(=O)(=O)Nc2ccc3c(c2)C(=O)N([C@@H](C)CO)C[C@H](C)[C@H](CN(C)Cc2ccc(Oc4ccccc4)cc2)O3)cc1	-0.328	-48.1	74.1*
O=[n+]1c(CO)c(CO)n([O-])c2ccccc21	-0.0371	/	/
